Results on two compounds are retold here after ChEMBL document CHEMBL4052629, “Scutellarin derivatives as apoptosis inducers: Design, synthesis and biological evaluation” (Eur J Med Chem, 2017).

Active and inactive are the calls of the source. The rule behind the calls is not given here.

The subject of series [1] is HepG2. Kind of series: Induction of apoptosis in human HepG2 cells assessed as early apoptotic cells at 0.3 uM after 72 hrs by Annexin V-APC/7-AAD or propidium iodide staining-based flow cytometric analysis (reference value: 1.87%). The series is classed as functional.
Series [2] concerns HepG2. The experiment in a line: Induction of apoptosis in human HepG2 cells assessed as reduction in Hsp27 expression levels at 2 uM after 24 hrs by membrane-based sandwich immunoassay. It is filed as functional, cell-based. In a few lines:
(§1)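 HepG2 cells treated at 2 μM for 24 h; protein extracts prepared per the kit protocol. Relative levels of 35 apoptosis-related proteins measured with a human apoptosis antibody array.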

Series [3] in a line: Induction of apoptosis in human LO2 cells assessed as viable cells at 1.2 uM after 72 hrs by Annexin V-FITC/7-AAD or propidium iodide staining-based flow cytometric analysis (reference value: 94.26%). It is filed as cell-based, L02. The note with it: read-out: Activity. For orientation: A flow cytometer gives signals particle by particle.
Series [4] relates to HepG2. Kind of series: Cell cycle arrest in human HepG2 cells assessed as accumulation at G1 phase at 1.2 uM after 72 hrs by propidium iodide staining-based flow cytometric analysis (reference value: 34%). The series is classed as functional. The method, boiled down: (§2)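 Concentrations used were 0, 0.3, 0.6 and 1.2 μM in HepG2 and 0, 0.16, 0.31 and 1.25 μM in PC-3, with untreated cells as control, for 72 h. Cells were trypsinized, washed in PBS, fixed in cold ethanol at 4 °C overnight, then incubated 30 min in PBS containing RNase A and propidium iodide. DNA content was read by flow cytometry to give phase distribution.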

Series [5] has as its system HepG2. The experiment in a line: Cell cycle arrest in human HepG2 cells assessed as accumulation at S phase at 0.3 uM after 72 hrs by propidium iodide staining-based flow cytometric analysis (reference value: 44.6%). The series is classed as functional. In a few lines: as §2
The test system of series [6] is HepG2. Kind of series: Induction of apoptosis in human HepG2 cells assessed as reduction in mitochondrial membrane potential at 0.6 uM after 48 hrs by JC-1 staining-based flow cytometric analysis (reference value: 1.6%). It is filed as functional. Also on record: scale not given: the % may be the effect or the level left. In a few lines:
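HepG2 cells cultured overnight, then incubated in triplicate with 0, 0.3, 0.6 or 1.2 μM, or vehicle, for 48 h. Stained with the cationic dye JC-1. Flow cytometry gave the percentage of cells with healthy versus collapsed mitochondrial membrane potential.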

In series [7] the test system is HepG2. The experiment in a line: Induction of apoptosis in human HepG2 cells assessed as late apoptotic cells at 0.6 uM after 72 hrs by Annexin V-APC/7-AAD or propidium iodide staining-based flow cytometric analysis (reference value: 4.14%). It is filed as functional.
Series [8] relates to HepG2. Kind of series: Induction of apoptosis in human HepG2 cells assessed as necrotic cells at 0.6 uM after 72 hrs by Annexin V-APC/7-AAD or propidium iodide staining-based flow cytometric analysis (reference value: 1.87%). The series is classed as functional.
The subject of series [9] is HepG2. Kind of series: Induction of apoptosis in human HepG2 cells assessed as reduction in HO-1 expression levels at 2 uM after 24 hrs by membrane-based sandwich immunoassay. It is filed as functional, cell-based. The method, boiled down: as §1
Another series deals with L02. Kind of series: Induction of apoptosis in human LO2 cells assessed as necrotic cells at 1.25 uM after 72 hrs by Annexin V-FITC/7-AAD or propidium iodide staining-based flow cytometric analysis (reference value: 1.99%). It is filed as cell-based. The settings on record: l02, 72 h.
Series [10] has as its system PC-3. Kind of series: Induction of apoptosis in human PC3 cells assessed as late apoptotic cells at 1.25 uM after 72 hrs by Annexin V-APC/7-AAD or propidium iodide staining-based flow cytometric analysis (reference value: 4.74%). It is filed as functional.
Series [11] has as its system PC-3. The experiment in a line: Induction of apoptosis in human PC3 cells assessed as viable cells at 0.31 uM after 72 hrs by Annexin V-APC/7-AAD or propidium iodide staining-based flow cytometric analysis (reference value: 88.74%). It is filed as functional. The note with it: PC-3, 72 h, read-out: Activity.
In series [12] the test system is PC-3. The experiment in a line: Cell cycle arrest in human PC3 cells assessed as accumulation at G1 phase at 1.25 uM after 72 hrs by propidium iodide staining-based flow cytometric analysis (reference value: 53.36%). The series is classed as functional. The method, boiled down:
as §2

Series [13] has as its system PC-3. The experiment in a line: Induction of apoptosis in human PC3 cells assessed as nuclear fragmentation at 0.16 to 1.25 uM after 48 hrs by Hoechst 33258 staining-based fluorescent microscopic analysis. It is filed as functional, cell-based. In a few lines:
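PC-3 cells grown on sterile cover slips were exposed to 0, 0.16, 0.31 or 1.25 μM, or vehicle, for 48 h. Then fixed with 4% paraformaldehyde for 10 min, washed twice in PBS, stained with Hoechst 33258 for 5 min and washed again. Nuclei imaged at 350 nm excitation and 460 nm emission.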

For series [14], the system named is PC-3. The experiment in a line: Cell cycle arrest in human PC3 cells assessed as accumulation at S phase at 0.16 uM after 72 hrs by propidium iodide staining-based flow cytometric analysis (reference value: 36.46%). It is filed as functional. In a few lines: as §2
Series [15] concerns PC-3. Kind of series: Cell cycle arrest in human PC3 cells assessed as accumulation at G1 phase at 0.31 uM after 72 hrs by propidium iodide staining-based flow cytometric analysis (reference value: 53.36%). It is filed as functional. The method, boiled down:
as §2

For series [16], the system named is PC-3. The experiment in a line: Induction of apoptosis in human PC3 cells assessed as late apoptotic cells at 0.31 uM after 72 hrs by Annexin V-APC/7-AAD or propidium iodide staining-based flow cytometric analysis (reference value: 4.74%). It is filed as functional.
Series [17] has as its system PC-3. Kind of series: Induction of apoptosis in human PC3 cells assessed as viable cells at 0.16 uM after 72 hrs by Annexin V-APC/7-AAD or propidium iodide staining-based flow cytometric analysis (reference value: 88.74%). The series is classed as functional. The note with it: PC-3, 72 h, read-out: Activity.
Series [18] concerns PC-3. The experiment in a line: Induction of apoptosis in human PC3 cells assessed as early apoptotic cells at 0.31 uM after 72 hrs by Annexin V-APC/7-AAD or propidium iodide staining-based flow cytometric analysis (reference value: 4.09%). It is filed as functional.
The subject of series [19] is PC-3. The experiment in a line: Cell cycle arrest in human PC3 cells assessed as accumulation at G2/M phase at 1.25 uM after 72 hrs by propidium iodide staining-based flow cytometric analysis (reference value: 10.19%). The series is classed as functional. The method, boiled down:
as §2

The subject of series [20] is PC-3. Kind of series: Induction of apoptosis in human PC3 cells assessed as necrotic cells at 0.31 uM after 72 hrs by Annexin V-APC/7-AAD or propidium iodide staining-based flow cytometric analysis (reference value: 2.43%). The series is classed as functional.

Regarding `O=C(NCCCOc1no[n+]([O-])c1S(=O)(=O)c1ccccc1)[C@H]1O[C@@H](Oc2cc3oc(-c4ccc(OCc5ccccc5)cc4)cc(=O)c3c(O)c2OCc2ccccc2)[C@H](O)[C@@H](O)[C@@H]1O`, the Activity in the series with HepG2 [1] came to 3.04%; in the series on HepG2 [4] it was 27.12%; in the series on HepG2 [5] it was 47.14%; in the series with HepG2 [6], 31.12%; in the series with HepG2 [7] it was 19.97%; in the series on HepG2 [8], 2.31%. For the same compound, the outcome in the series on HepG2 [2] and in the series with HepG2 [9] was Active. Also, in series [3], the viability at 72 h, 1.2 µM was determined as 81.5%.
For `COc1ccc(-c2cc(=O)c3c(O)c(OC)c(O[C@@H]4O[C@H](C(=O)NCCOc5no[n+]([O-])c5S(=O)(=O)c5ccccc5)[C@@H](O)[C@H](O)[C@H]4O)cc3o2)cc1`, the Activity in the series on L02 worked out at 1.32%; in the series with PC-3 [10] it was 43.54%; in the series with PC-3 [12], 40.49%; with PC-3 [14], 38.34%; in the series with PC-3 [15], 43.22%; in the series with PC-3 [16], 22.46%. The Activity is listed as 13.2% in the series with PC-3 [18], 9.1% in the series on PC-3 [19] and 2.76% with PC-3 [20]. Moreover, the viability at 0.31 µM with PC-3 [11] was 61.6%. The outcome in the series on PC-3 [13] was Active. In addition, the viability at 0.16 µM in the series on PC-3 [17] was determined as 79.1%.
